Test results: ChEMBL document CHEMBL4400512, “Searching for new agents active against Candida albicans biofilm: A series of indole derivatives, design, synthesis and biological evaluation” (Eur J Med Chem, 2019)
Converted amounts (≈) assume the structure as drawn.

Legend:
[1] = Toxicity in Galleria mellonella larvae assessed as larval survival at 50 ug/ml after 72 hrs relative to control
Method in brief: (§1)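 Ten healthy larvae per group, stored at 15°C in the dark. Each got a 20 µL injection into the haemocoel via the last left proleg, with compound freshly made in sterile water containing <1% v/v DMSO. Larvae were incubated at 30°C and survival scored every 24 h; death was no movement on stimulation plus cuticle discolouration. Controls were untreated, pierced-only and vehicle. Mean % survival of two independent experiments.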

[2] = Toxicity in Galleria mellonella larvae assessed as larval survival at 50 ug/ml after 24 hrs relative to control; method in brief: as §1
[3] = Toxicity in Galleria mellonella larvae assessed as larval survival at 50 ug/ml after 48 hrs relative to control; method in brief: as §1
Candida albicans [4] = assay: Antibiofilm activity against Candida albicans ATCC 10261 assessed as inhibition of biofilm formation by XTT reduction assay; type: functional
Method in brief: (§2)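 Biofilm method of Pierce et al. Biofilms were treated either during formation or once mature (24 h preformed). Metabolic activity of the cells within the biofilm was read by XTT reduction. BMIC50 is the lowest concentration giving a 50% drop in metabolic activity versus the untreated growth control. At least two experiments on separate dates, triplicate, reported as median.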

Candida albicans [5] = assay: Antifungal activity against planktonic form of Candida albicans ATCC 10231 by broth microdilution method; type: organism-based; conditions: in vitro
Method in brief: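 CLSI M27-A3 broth microdilution. Cells grown on Sabouraud dextrose agar at 35°C for 24 h; final inoculum 1×10^3–5×10^3 cells/mL. Compounds from DMSO stocks, final DMSO below 1%, final range 256–0.25 µg/mL. Controls were DMSO 1% and fluconazole reference. MIC50 is the lowest concentration giving ≥50% growth inhibition. Three independent experiments in duplicate; median reported.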

[6] = Toxicity in Galleria mellonella larvae assessed as larval survival at 500 ug/ml after 72 hrs relative to control; method in brief: as §1
Candida albicans [7] = assay: Antifungal activity against planktonic form of Candida albicans PMC 1042 by broth microdilution method; type: organism-based; conditions: in vitro
Method in brief: (§3)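 Broth microdilution per CLSI M27-A3 and M27-S4. Strains were grown on Sabouraud dextrose agar at 35°C for 24 h. Final inoculum 1×10^3–5×10^3 cells/mL. Compounds were dissolved in DMSO (final <1%); 1% DMSO served as control. Final range 256–0.25 µg/mL. MIC50 is the lowest concentration giving ≥50% growth inhibition. Three independent experiments in duplicate, median; fluconazole as reference.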

[8] = Toxicity in Galleria mellonella larvae assessed as larval survival at 1000 ug/ml after 72 hrs relative to control; method in brief: as §1
Candida albicans [9] = assay: Antibiofilm activity against Candida albicans ATCC 10261 assessed as inhibition of mature biofilm formation by XTT reduction assay; type: functional; method in brief: as §2
[10] = Toxicity in Galleria mellonella larvae assessed as larval survival at 100 ug/ml after 72 hrs relative to control; method in brief: as §1
[11] = Toxicity in Galleria mellonella larvae assessed as larval survival at 1000 ug/ml after 24 hrs relative to control; method in brief: as §1
[12] = Toxicity in Galleria mellonella larvae assessed as larval survival at 500 ug/ml after 48 hrs relative to control; method in brief: as §1
Candida albicans [13] = assay: Antibiofilm activity against Candida albicans PMC 1042 assessed as inhibition of mature biofilm formation by XTT reduction assay; type: functional; method in brief: as §2
[14] = Toxicity in Galleria mellonella larvae assessed as larval survival at 10 ug/ml after 48 hrs relative to control; method in brief: as §1
[15] = Toxicity in Galleria mellonella larvae assessed as larval survival at 500 ug/ml after 24 hrs relative to control; method in brief: as §1
Candida albicans [16] = assay: Antibiofilm activity against Candida albicans PMC 1082 assessed as inhibition of mature biofilm formation by XTT reduction assay; type: functional; method in brief: as §2
Candida albicans [17] = assay: Antibiofilm activity against Candida albicans PMC 1042 assessed as inhibition of biofilm formation by XTT reduction assay; type: functional; method in brief: as §2
[18] = Toxicity in Galleria mellonella larvae assessed as larval survival at 100 ug/ml after 24 hrs relative to control; method in brief: as §1
Candida albicans [19] = assay: Antifungal activity against planktonic form of Candida albicans ATCC 10261 by broth microdilution method; type: organism-based; conditions: in vitro; method in brief: as §3
Candida albicans [20] = assay: Antibiofilm activity against Candida albicans ATCC 10231 assessed as inhibition of biofilm formation by XTT reduction assay; type: functional
Method in brief: (§4)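 Biofilm assay after Pierce et al., with compound applied either during biofilm formation or to 24 h pre-formed (mature) biofilm. Read-out is metabolic activity of cells in the biofilm by XTT reduction. BMIC50 is the lowest concentration giving a 50% drop relative to untreated growth control. Tested in triplicate, at least two experiments on separate dates; median reported.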

[21] = Toxicity in Galleria mellonella larvae assessed as larval survival at 10 ug/ml after 72 hrs relative to control; method in brief: as §1
Candida albicans [22] = assay: Antifungal activity against planktonic form of Candida albicans PMC 1082 by broth microdilution method; type: organism-based; conditions: in vitro; method in brief: as §3
[23] = Toxicity in Galleria mellonella larvae assessed as larval survival at 10 ug/ml after 24 hrs relative to control; method in brief: as §1
[24] = Toxicity in Galleria mellonella larvae assessed as larval survival at 1000 ug/ml after 48 hrs relative to control; method in brief: as §1
Candida albicans [25] = assay: Antibiofilm activity against Candida albicans ATCC 10231 assessed as inhibition of mature biofilm formation by XTT reduction assay; type: functional; method in brief: as §4
Candida albicans [26] = assay: Antibiofilm activity against Candida albicans PMC 1082 assessed as inhibition of biofilm formation by XTT reduction assay; type: functional; method in brief: as §2
[27] = Toxicity in Galleria mellonella larvae assessed as larval survival at 100 ug/ml after 48 hrs relative to control; method in brief: as §1
[28] = Toxicity in Galleria mellonella larvae assessed as larval survival at 5 ug/ml after 72 hrs relative to control; method in brief: as §1
[29] = Toxicity in Galleria mellonella larvae assessed as larval survival at 5 ug/ml after 24 hrs relative to control; method in brief: as §1
[30] = Toxicity in Galleria mellonella larvae assessed as larval survival at 5 ug/ml after 48 hrs relative to control; method in brief: as §1

SMILES | survival at 72 h [1] | survival at 24 h [2] | survival at 48 h [3] | MBIC50 (Candida albicans [4]) | MIC50 (Candida albicans [5]) | survival at 72 h [6] | MIC50 (Candida albicans [7]) | MBIC50 (Candida albicans [9]) | survival at 72 h [10] | survival at 48 h [12] | MBIC50 (Candida albicans [13]) | survival at 48 h [14] | survival at 24 h [15] | MBIC50 (Candida albicans [16]) | MBIC50 (Candida albicans [17]) | survival at 24 h [18] | MIC50 (Candida albicans [19]) | MBIC50 (Candida albicans [20]) | survival at 72 h [21] | MIC50 (Candida albicans [22]) | also measured
CC(C)Cc1ccc(C(C)C(=O)NCCc2c[nH]c3ccccc23)cc1 (stereo unspecified) | 100% | 100% | 100% | 8 µg/mL | > 128 µg/mL | 100% | > 256 µg/mL | 8 µg/mL | 100% | 100% | 2 µg/mL | 100% | 100% | 4 µg/mL | 8 µg/mL | 100% | > 256 µg/mL | 16 µg/mL | 100% | > 256 µg/mL | survival at 72 h [8]: 100%; survival at 24 h [11]: 100%; survival at 24 h [23]: 100%; survival at 48 h [24]: 100%; MBIC50 (Candida albicans [25]): 8 µg/mL; MBIC50 (Candida albicans [26]): 8 µg/mL; survival at 48 h [27]: 100%
c1ccc2cc(CNCCc3c[nH]c4ccccc34)ccc2c1 | 90% | 90% | 90% | 8 µg/mL | 16 µg/mL (≈ 53.3 µM) | 100% | 128 µg/mL (≈ 426 µM) | 8 µg/mL | 100% | 100% | 2 µg/mL | 100% | 100% | 2 µg/mL | 8 µg/mL | 100% | 32 µg/mL (≈ 107 µM) | 8 µg/mL | 100% | 32 µg/mL (≈ 107 µM) | survival at 72 h [28]: 100%; survival at 24 h [29]: 100%; survival at 24 h [23]: 100%; MBIC50 (Candida albicans [25]): 2 µg/mL; MBIC50 (Candida albicans [26]): 8 µg/mL; survival at 48 h [30]: 100%; survival at 48 h [27]: 100%
O=[N+]([O-])c1ccc(N2CCN(Cc3c[nH]c4ccccc34)CC2)cc1 | 100% | 100% | 100% | 32 µg/mL | > 128 µg/mL | 100% | > 256 µg/mL | 8 µg/mL | 100% | 100% | 2 µg/mL | 100% | 100% | 2 µg/mL | 32 µg/mL | 100% | > 256 µg/mL | >128 µg/mL | 100% | > 256 µg/mL | survival at 72 h [28]: 100%; survival at 24 h [29]: 100%; survival at 24 h [23]: 100%; MBIC50 (Candida albicans [25]): 4 µg/mL; MBIC50 (Candida albicans [26]): 32 µg/mL; survival at 48 h [30]: 100%; survival at 48 h [27]: 100%
